# Assay results as given in ChEMBL document CHEMBL3400011, “Canthinone alkaloids are novel protein tyrosine phosphatase 1B inhibitors” (Bioorg Med Chem Lett, 2015).
# Legend:
# [1] = molecular target: T1, Tyrosine-protein phosphatase non-receptor type 2 (Homo sapiens) (UniProt P17706); assay: Inhibition of TCPTP (unknown origin) assessed as inhibition rate at 75 uM
# T1 sequence (whole entry): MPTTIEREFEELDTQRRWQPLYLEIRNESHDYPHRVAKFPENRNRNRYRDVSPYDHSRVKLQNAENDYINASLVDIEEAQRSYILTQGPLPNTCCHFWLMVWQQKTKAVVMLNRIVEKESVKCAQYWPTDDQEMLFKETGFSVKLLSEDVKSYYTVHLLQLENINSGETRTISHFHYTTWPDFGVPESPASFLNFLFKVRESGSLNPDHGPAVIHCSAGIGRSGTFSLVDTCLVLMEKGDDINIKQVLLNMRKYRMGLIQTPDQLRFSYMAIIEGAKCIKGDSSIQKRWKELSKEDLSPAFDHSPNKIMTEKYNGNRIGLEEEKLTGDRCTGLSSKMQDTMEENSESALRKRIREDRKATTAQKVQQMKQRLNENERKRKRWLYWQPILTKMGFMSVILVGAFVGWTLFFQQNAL
# Homo sapiens [2] = species: Homo sapiens; assay: Ratio of inhibition rate for PTP1B (unknown origin) at 75 uM to inhibition rate for VHR (unknown origin) at 75 uM
# [3] = molecular target: T2, Tyrosine-protein phosphatase non-receptor type 11 (Homo sapiens) (UniProt Q06124); assay: Inhibition of SHP2 (unknown origin) assessed as inhibition rate at 75 uM
# T2 sequence (whole entry): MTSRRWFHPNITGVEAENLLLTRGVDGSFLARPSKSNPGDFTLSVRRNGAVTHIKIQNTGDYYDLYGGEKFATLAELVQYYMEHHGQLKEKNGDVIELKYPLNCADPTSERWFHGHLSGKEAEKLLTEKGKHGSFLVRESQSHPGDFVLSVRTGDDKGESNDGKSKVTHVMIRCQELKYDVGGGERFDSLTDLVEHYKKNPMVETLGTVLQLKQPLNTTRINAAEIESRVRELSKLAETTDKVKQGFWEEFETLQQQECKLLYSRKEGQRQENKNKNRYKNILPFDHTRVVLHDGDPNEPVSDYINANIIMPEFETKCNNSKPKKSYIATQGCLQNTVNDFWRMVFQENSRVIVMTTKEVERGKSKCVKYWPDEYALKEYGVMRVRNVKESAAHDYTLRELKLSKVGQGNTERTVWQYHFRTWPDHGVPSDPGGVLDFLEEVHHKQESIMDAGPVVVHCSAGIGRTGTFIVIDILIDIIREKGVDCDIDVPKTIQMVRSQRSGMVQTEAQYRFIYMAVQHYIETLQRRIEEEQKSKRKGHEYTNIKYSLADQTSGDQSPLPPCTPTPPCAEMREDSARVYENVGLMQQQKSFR
# [4] = molecular target: Dual specificity protein phosphatase 3 (Homo sapiens) (UniProt P51452); assay: Inhibition of VHR (unknown origin) assessed as inhibition rate at 75 uM
# Sequence of Dual specificity protein phosphatase 3 (Homo sapiens) (P51452 whole entry, looked up): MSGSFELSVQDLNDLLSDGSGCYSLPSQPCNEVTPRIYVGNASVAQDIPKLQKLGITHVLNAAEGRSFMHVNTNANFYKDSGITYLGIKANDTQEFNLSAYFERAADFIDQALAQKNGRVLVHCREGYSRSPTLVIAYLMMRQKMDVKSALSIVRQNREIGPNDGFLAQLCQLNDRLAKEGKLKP
# Homo sapiens [5] = species: Homo sapiens; assay: Ratio of inhibition rate for PTP1B (unknown origin) at 75 uM to inhibition rate for SHP2 (unknown origin) at 75 uM
# Homo sapiens [6] = species: Homo sapiens; assay: Ratio of inhibition rate for PTP1B (unknown origin) at 75 uM to inhibition rate for TCPTP (unknown origin) at 75 uM
# [7] = molecular target: T3, Tyrosine-protein phosphatase non-receptor type 1 (Homo sapiens, UniProt P18031); assay: Inhibition of PTP1B (unknown origin)
# T3 sequence (P18031 whole entry): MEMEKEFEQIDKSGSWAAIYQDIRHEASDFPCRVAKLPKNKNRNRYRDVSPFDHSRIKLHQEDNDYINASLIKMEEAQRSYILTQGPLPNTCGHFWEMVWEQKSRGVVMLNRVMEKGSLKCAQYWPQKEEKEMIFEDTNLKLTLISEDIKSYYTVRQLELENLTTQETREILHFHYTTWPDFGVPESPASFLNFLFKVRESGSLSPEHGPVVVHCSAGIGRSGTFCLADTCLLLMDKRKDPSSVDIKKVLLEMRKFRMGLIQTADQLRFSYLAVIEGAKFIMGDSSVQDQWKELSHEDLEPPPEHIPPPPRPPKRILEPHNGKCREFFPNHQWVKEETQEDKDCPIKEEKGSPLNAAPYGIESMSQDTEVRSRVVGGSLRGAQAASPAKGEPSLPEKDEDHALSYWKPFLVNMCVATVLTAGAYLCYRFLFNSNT
# Procedure, shortened: (§1)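 PTP1B enzymatic assay with RK-682 as the positive control. For the single-point screen, compounds were tested at a final 100 µM. For dose–response, inhibition was measured over a range of compound concentrations, and IC50 was obtained by regression analysis.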
# HepG2 = assay: Induction of Akt phosphorylation in insulin-stimulated human HepG2 cells assessed as pAkt/Akt ratio at 50 uM after 5 mins by western blotting analysis relative to control; assay type: functional
# Procedure, shortened: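 HepG2 cells were treated with compound at 50 µM, then stimulated with insulin. pAkt was assessed by western blotting at 0 and 5 min after insulin. DMSO served as the negative control and sodium orthovanadate (200 µM) as the positive control. Values are expressed relative to control.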
# [8] = molecular target: T4, Tyrosine-protein phosphatase non-receptor type 1 (Homo sapiens) (UniProt P18031); assay: Inhibition of PTP1B (unknown origin) assessed as inhibition rate at 75 uM
# T4 sequence (whole entry): T3 sequence (P18031 whole entry)
# [9] = molecular target: Tyrosine-protein phosphatase non-receptor type 6 (Homo sapiens) (UniProt P29350); assay: Inhibition of SHP1 (unknown origin) assessed as inhibition rate at 75 uM
# Sequence of Tyrosine-protein phosphatase non-receptor type 6 (Homo sapiens) (P29350 whole entry): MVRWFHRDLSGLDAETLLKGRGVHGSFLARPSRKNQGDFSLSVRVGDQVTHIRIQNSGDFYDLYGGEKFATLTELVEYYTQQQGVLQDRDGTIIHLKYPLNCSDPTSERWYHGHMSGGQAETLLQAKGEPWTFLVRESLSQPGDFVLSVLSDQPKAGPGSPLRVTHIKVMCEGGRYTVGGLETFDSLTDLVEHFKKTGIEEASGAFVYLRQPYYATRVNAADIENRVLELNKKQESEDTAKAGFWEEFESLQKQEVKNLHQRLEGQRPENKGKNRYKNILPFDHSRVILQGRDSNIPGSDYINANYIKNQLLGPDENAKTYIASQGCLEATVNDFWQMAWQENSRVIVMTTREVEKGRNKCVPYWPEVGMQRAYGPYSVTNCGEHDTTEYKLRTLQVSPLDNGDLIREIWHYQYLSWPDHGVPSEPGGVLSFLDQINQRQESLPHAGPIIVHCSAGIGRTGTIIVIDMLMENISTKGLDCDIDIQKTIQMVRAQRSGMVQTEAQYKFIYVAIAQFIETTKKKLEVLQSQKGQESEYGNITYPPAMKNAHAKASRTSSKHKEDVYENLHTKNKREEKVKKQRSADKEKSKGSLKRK
# [10] = molecular target: T3, Tyrosine-protein phosphatase non-receptor type 1; assay: Competitive inhibition of PTP1B (unknown origin) assessed as hydrolysis of para-nitrophenylphosphate by Lineweaver-Burk plot
# Procedure, shortened: (§2)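 Kinetic study of PTP1B varying both compound and p-nitrophenylphosphate substrate concentrations. Mode was read from Lineweaver–Burk plots. Slopes from those plots were replotted against compound concentration (secondary plot), and Ki was calculated from that plot.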
# Homo sapiens [11] = species: Homo sapiens; assay: Ratio of inhibition rate for PTP1B (unknown origin) at 75 uM to inhibition rate for SHP1 (unknown origin) at 75 uM
# [12] = molecular target: T4, Tyrosine-protein phosphatase non-receptor type 1 (Homo sapiens); assay: Inhibition of PTP1B (unknown origin) assessed as inhibition rate at 100 uM; procedure, shortened: as §1
# [13] = molecular target: T3, Tyrosine-protein phosphatase non-receptor type 1; assay: Non-competitive inhibition of PTP1B (unknown origin) assessed as hydrolysis of para-nitrophenylphosphate by Lineweaver-Burk plot; procedure, shortened: as §2
# [14] = molecular target: T2, Tyrosine-protein phosphatase non-receptor type 11 (Homo sapiens); assay: Inhibition of SHP2 (unknown origin) assessed as inhibition rate at 100 uM
# Homo sapiens [15] = species: Homo sapiens; assay: Ratio of inhibition rate for PTP1B (unknown origin) at 75 uM to inhibition rate for TCPTP (unknown origin) at 100 uM
# Homo sapiens [16] = species: Homo sapiens; assay: Ratio of inhibition rate for PTP1B (unknown origin) at 75 uM to inhibition rate for SHP1 (unknown origin) at 100 uM
# [17] = molecular target: Tyrosine-protein phosphatase non-receptor type 6 (Homo sapiens) (UniProt P29350); assay: Inhibition of SHP1 (unknown origin) assessed as inhibition rate at 100 uM
# [18] = molecular target: T1, Tyrosine-protein phosphatase non-receptor type 2 (Homo sapiens); assay: Inhibition of TCPTP (unknown origin) assessed as inhibition rate at 100 uM
# Homo sapiens [19] = species: Homo sapiens; assay: Ratio of inhibition rate for PTP1B (unknown origin) at 75 uM to inhibition rate for SHP2 (unknown origin) at 100 uM
# Homo sapiens [20] = species: Homo sapiens; assay: Ratio of inhibition rate for PTP1B (unknown origin) at 75 uM to inhibition rate for VHR (unknown origin) at 100 uM
# [21] = molecular target: Dual specificity protein phosphatase 3 (Homo sapiens) (UniProt P51452); assay: Inhibition of VHR (unknown origin) assessed as inhibition rate at 100 uM
# [22] = molecular target: Tyrosine-protein phosphatase non-receptor type 6 (Homo sapiens) (UniProt P29350); assay: Inhibition of SHP1 (unknown origin) assessed as inhibition rate at 90 uM
# [23] = molecular target: Dual specificity protein phosphatase 3 (Homo sapiens) (UniProt P51452); assay: Inhibition of VHR (unknown origin) assessed as inhibition rate at 90 uM
# [24] = molecular target: T4, Tyrosine-protein phosphatase non-receptor type 1 (Homo sapiens); settings: 90 uM
# [25] = molecular target: T2, Tyrosine-protein phosphatase non-receptor type 11 (Homo sapiens); assay: Inhibition of SHP2 (unknown origin) assessed as inhibition rate at 90 uM
# [26] = molecular target: T1, Tyrosine-protein phosphatase non-receptor type 2 (Homo sapiens); assay: Inhibition of TCPTP (unknown origin) assessed as inhibition rate at 90 uM
IC50 [7] [µM],inhibition [12] [%],Ki [13] [µM],inhibition [14] [%],Ratio (Homo sapiens [15]),Ratio (Homo sapiens [16]),inhibition [17] [%],inhibition [18] [%],Ratio (Homo sapiens [19]),Ratio (Homo sapiens [20]),inhibition [21] [%],Compound,pAkt/Akt ratio (HepG2),further results
19.8,,,,,,,,,,,Cn1ccc2c3n(c(=O)c(=O)cc1-3)c1ccccc21,2.4,inhibition [1]: 29%; Ratio (Homo sapiens [2]): 4.4; inhibition [3]: 16.3%; inhibition [4]: 20.6%; Ratio (Homo sapiens [5]): 5.6; Ratio (Homo sapiens [6]): 3.2; inhibition [8]: 91.4%; inhibition [9]: 13.2%; Ki [10]: 7.07 µM; Ratio (Homo sapiens [11]): 6.9
19.2,93.8,12.9,44.4,6.3,3.3,28.7,15,2.1,1.5,61.4,COc1ccc2c3ccn(C)c4cc(=O)c(=O)n(c3-4)c2c1,1.8,
27.8,91,20,25,2.3,4.4,20.6,40,3.6,4.6,19.7,CCc1c2n(C)ccc3c-2n(c(=O)c1=O)c1ccccc31,1.2,
28.9,,18.4,,,,,,,,,CC(=O)Oc1cc2nccc3c4ccccc4n(c1=O)c23,2.1,inhibition [22]: 30.2%; inhibition [23]: 46%; inhibition [24]: 90.3%; inhibition [25]: 23%; inhibition [26]: 22.1%
